Test results reported in ChEMBL document CHEMBL3407388, “Synthesis, anticancer activity and molecular docking studies on a series of heterocyclic trans-cyanocombretastatin analogues as antitubulin agents” (2015).

Columns and labels:
Assay type in all cases: functional
HL-60(TB) = assay: Cytotoxicity against human HL-60(TB) cells assessed as growth inhibition after 48 hrs by SRB assay; conditions: HL-60, 48 h
Outline: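 NCI 60-cell panel, leukemia subpanel. Five-dose screen at 10-fold dilutions from 10−4 to 10−8 M with 48 h drug exposure. GI50 is the molar concentration giving 50% reduction in net cell growth compared with cell numbers on day 0.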

K562 = assay: Cytotoxicity against human K562 cells assessed as growth inhibition after 48 hrs by SRB assay; conditions: K562, 48 h
Outline: (§1)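 NCI 60-cell panel; compounds passing a single-dose screen (10−5 M, 48 h) were tested at five 10-fold dilutions (10−4 to 10−8 M) with 48 h drug exposure. GI50 is the molar concentration giving 50% reduction in net cell growth relative to cell numbers on day 0.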

MOLT-4 = assay: Cytotoxicity against human MOLT4 cells assessed as growth inhibition after 48 hrs by SRB assay; conditions: MOLT-4, 48 h; outline: as §1
RPMI-8226 = assay: Cytotoxicity against human RPMI8226 cells assessed as growth inhibition after 48 hrs by SRB assay; conditions: RPMI-8226, 48 h; outline: as §1
NCI-H226 = assay: Cytotoxicity against human NCI-H226 cells assessed as growth inhibition after 48 hrs by SRB assay; conditions: NCI-H226, 48 h; outline: as §1
NCI-H460 = assay: Cytotoxicity against human NCI-H460 cells assessed as growth inhibition after 48 hrs by SRB assay; conditions: NCI-H460, 48 h; outline: as §1
COLO 205 = assay: Cytotoxicity against human COLO205 cells assessed as growth inhibition after 48 hrs by SRB assay; conditions: COLO 205, 48 h; outline: as §1
HCC 2998 = assay: Cytotoxicity against human HCC2998 cells assessed as growth inhibition after 48 hrs by SRB assay; conditions: HCC 2998, 48 h; outline: as §1
[1] = Cytotoxicity against human HCT116 cells assessed as growth inhibition after 48 hrs by SRB assay; conditions: HCT-116, 48 h; outline: as §1
[2] = Cytotoxicity against human HCT15 cells assessed as growth inhibition after 48 hrs by SRB assay; conditions: HCT-15, 48 h; outline: as §1
HT-29 = assay: Cytotoxicity against human HT-29 cells assessed as growth inhibition after 48 hrs by SRB assay; conditions: HT-29, 48 h; outline: as §1
KM12 = assay: Cytotoxicity against human KM12 cells assessed as growth inhibition after 48 hrs by SRB assay; conditions: KM12, 48 h; outline: as §1
SW-620 = assay: Cytotoxicity against human SW620 cells assessed as growth inhibition after 48 hrs by SRB assay; conditions: SW-620, 48 h
SF-268 = assay: Cytotoxicity against human SF268 cells assessed as growth inhibition after 48 hrs by SRB assay; conditions: SF-268, 48 h; outline: as §1
SF-295 = assay: Cytotoxicity against human SF295 cells assessed as growth inhibition after 48 hrs by SRB assay; conditions: SF-295, 48 h; outline: as §1
SNB-19 = assay: Cytotoxicity against human SNB19 cells assessed as growth inhibition after 48 hrs by SRB assay; conditions: SNB-19, 48 h; outline: as §1
SNB-75 = assay: Cytotoxicity against human SNB75 cells assessed as growth inhibition after 48 hrs by SRB assay; conditions: SNB-75, 48 h
U-251 = assay: Cytotoxicity against human U251 cells assessed as growth inhibition after 48 hrs by SRB assay; conditions: U-251, 48 h
LOX IMVI = assay: Cytotoxicity against human LOXIMVI cells assessed as growth inhibition after 48 hrs by SRB assay; outline: as §1
M14 = assay: Cytotoxicity against human M14 cells assessed as growth inhibition after 48 hrs by SRB assay; conditions: M14, 48 h; outline: as §1
MDA-MB-435 = assay: Cytotoxicity against human MDA-MB-435 cells assessed as growth inhibition after 48 hrs by SRB assay; conditions: MDA-MB-435, 48 h; outline: as §1
SK-MEL-5 = assay: Cytotoxicity against human SK-MEL-5 cells assessed as growth inhibition after 48 hrs by SRB assay; conditions: SK-MEL-5, 48 h; outline: as §1
[3] = Cytotoxicity against human UACC62 cells assessed as growth inhibition after 48 hrs by SRB assay; conditions: UACC-62, 48 h
IGROV-1 = assay: Cytotoxicity against human IGROV1 cells assessed as growth inhibition after 48 hrs by SRB assay; conditions: IGROV-1, 48 h; outline: as §1
[4] = Cytotoxicity against human OVCAR3 cells assessed as growth inhibition after 48 hrs by SRB assay; conditions: OVCAR-3, 48 h; outline: as §1
[5] = Cytotoxicity against human OVCAR4 cells assessed as growth inhibition after 48 hrs by SRB assay; conditions: OVCAR-4, 48 h; outline: as §1
[6] = Cytotoxicity against human OVCAR5 cells assessed as growth inhibition after 48 hrs by SRB assay; conditions: OVCAR-5, 48 h; outline: as §1
[7] = Cytotoxicity against human OVCAR8 cells assessed as growth inhibition after 48 hrs by SRB assay; conditions: OVCAR-8, 48 h; outline: as §1
[8] = Cytotoxicity against human NCI-ADR-RES cells assessed as growth inhibition after 48 hrs by SRB assay; outline: as §1
SK-OV-3 = assay: Cytotoxicity against human SKOV3 cells assessed as growth inhibition after 48 hrs by SRB assay; conditions: SK-OV-3, 48 h; outline: as §1
786-0 = assay: Cytotoxicity against human 786-0 cells assessed as growth inhibition after 48 hrs by SRB assay; conditions: 786-0, 48 h; outline: as §1
A498 = assay: Cytotoxicity against human A498 cells assessed as growth inhibition after 48 hrs by SRB assay; conditions: A498, 48 h; outline: as §1
CAKI-1 = assay: Cytotoxicity against human Caki1 cells assessed as growth inhibition after 48 hrs by SRB assay; conditions: CAKI-1, 48 h; outline: as §1
RXF 393 = assay: Cytotoxicity against human RXF393 cells assessed as growth inhibition after 48 hrs by SRB assay; conditions: RXF 393, 48 h; outline: as §1
SN12C = assay: Cytotoxicity against human SN12C cells assessed as growth inhibition after 48 hrs by SRB assay; outline: as §1
TK-10 = assay: Cytotoxicity against human TK10 cells assessed as growth inhibition after 48 hrs by SRB assay; conditions: TK-10, 48 h
[9] = Cytotoxicity against human UO31 cells assessed as growth inhibition after 48 hrs by SRB assay; conditions: UO-31, 48 h
[10] = Cytotoxicity against human PC3 cells assessed as growth inhibition after 48 hrs by SRB assay; conditions: PC-3, 48 h; outline: as §1
DU-145 = assay: Cytotoxicity against human DU145 cells assessed as growth inhibition after 48 hrs by SRB assay; conditions: DU-145, 48 h; outline: as §1
MCF7 = assay: Cytotoxicity against human MCF7 cells assessed as growth inhibition after 48 hrs by SRB assay; conditions: MCF7, 48 h; outline: as §1
MDA-MB-231 = assay: Cytotoxicity against human MDA-MB-231 cells assessed as growth inhibition after 48 hrs by SRB assay; conditions: MDA-MB-231, 48 h; outline: as §1
[11] = Cytotoxicity against human Hs578T cells assessed as growth inhibition after 48 hrs by SRB assay; conditions: Hs-578T; outline: as §1
BT-549 = assay: Cytotoxicity against human BT549 cells assessed as growth inhibition after 48 hrs by SRB assay; conditions: BT-549, 48 h; outline: as §1

In the case of `COc1cc(/C(C#N)=C/c2coc3ccccc23)cc(OC)c1OC`, the GI50 (HL-60(TB)) is reported as 1030 nM, the GI50 (K562) is reported as 513 nM and the GI50 (MOLT-4) is reported as 3820 nM. The GI50 (RPMI-8226) was 2470 nM, the GI50 (NCI-H226) was 6.2 µM and the GI50 (NCI-H460) was 839 nM. For the same compound, the GI50 (COLO 205) was 449 nM, the GI50 (HCC 2998) was 4130 nM and the GI50 [1] was 517 nM. It also gave a GI50 [2] of 492 nM, a GI50 (HT-29) of 394 nM and a GI50 (KM12) of 586 nM. The GI50 (SW-620) was 504 nM, the GI50 (SF-268) was 4790 nM and the GI50 (SF-295) was 446 nM. For the same compound, the GI50 (SNB-19) was 3.63 µM, the GI50 (SNB-75) was 769 nM and the GI50 (U-251) was 605 nM. It also gave a GI50 (LOX IMVI) of 993 nM, a GI50 (M14) of 667 nM and a GI50 (MDA-MB-435) of 278 nM. It also gave a GI50 (SK-MEL-5) of 336 nM, a GI50 [3] of 519 nM and a GI50 (IGROV-1) of 3060 nM. The GI50 [4] was 277 nM, the GI50 [5] was 2610 nM and the GI50 [6] was 3.33 µM. The GI50 [7] was 2900 nM, the GI50 [8] was 382 nM and the GI50 (SK-OV-3) was 1710 nM. The GI50 (786-0) was 6.11 µM, the GI50 (A498) was 458 nM and the GI50 (CAKI-1) was 650 nM. For the same compound, the GI50 (RXF 393) was 496 nM, the GI50 (SN12C) was 2170 nM and the GI50 (TK-10) was 2100 nM. The GI50 [9] was 2890 nM, the GI50 [10] was 1840 nM and the GI50 (DU-145) was 1880 nM. For the same compound, the GI50 (MCF7) was 376 nM, the GI50 (MDA-MB-231) was 1710 nM and the GI50 [11] was 2030 nM. The GI50 (BT-549) was 927 nM.
`COc1ccc(/C(C#N)=C/c2cc3ccccc3o2)cc1OC` gave a GI50 (HL-60(TB)) of 481 nM, a GI50 (K562) of 467 nM and a GI50 (MOLT-4) of 548 nM. The GI50 (RPMI-8226) was 1320 nM, the GI50 (NCI-H226) was 34.5 µM and the GI50 (NCI-H460) was 472 nM. For the same compound, the GI50 (COLO 205) was 404 nM, the GI50 (HCC 2998) was 2330 nM and the GI50 [1] was 418 nM. For the same compound, the GI50 [2] was 469 nM, the GI50 (HT-29) was 373 nM and the GI50 (KM12) was 356 nM. For the same compound, the GI50 (SW-620) was 388 nM, the GI50 (SF-268) was 2050 nM and the GI50 (SF-295) was 708 nM. The GI50 (SNB-19) was 5.55 µM, the GI50 (SNB-75) was 1780 nM and the GI50 (U-251) was 760 nM. The GI50 (LOX IMVI) was 930 nM, the GI50 (M14) was 437 nM and the GI50 (MDA-MB-435) was 229 nM. The GI50 (SK-MEL-5) was 564 nM, the GI50 [3] was 557 nM and the GI50 (IGROV-1) was 1270 nM. The GI50 [4] was 279 nM, the GI50 [5] was 7190 nM and the GI50 [6] was 5.23 µM. The GI50 [7] was 3980 nM, the GI50 [8] was 317 nM and the GI50 (SK-OV-3) was 2490 nM. The GI50 (786-0) was 5.84 µM, the GI50 (A498) was 540 nM and the GI50 (CAKI-1) was 492 nM. It also gave a GI50 (RXF 393) of 1300 nM, a GI50 (SN12C) of 956 nM and a GI50 (TK-10) of 2280 nM. It also gave a GI50 [9] of 3790 nM, a GI50 [10] of 2410 nM and a GI50 (DU-145) of 1300 nM. It also gave a GI50 (MCF7) of 446 nM, a GI50 (MDA-MB-231) of 1210 nM and a GI50 [11] of 1880 nM. For the same compound, the GI50 (BT-549) was 950 nM.
`COc1ccc2[nH]cc(/C=C(\C#N)c3cc(OC)c(OC)c(OC)c3)c2c1` showed a GI50 (HL-60(TB)) of 59 nM, a GI50 (K562) of 44 nM and a GI50 (MOLT-4) of 198 nM. The GI50 (RPMI-8226) was 241 nM, the GI50 (NCI-H226) was 0.17 µM and the GI50 (NCI-H460) was 37 nM. It also gave a GI50 (COLO 205) of 51 nM, a GI50 (HCC 2998) of 119 nM and a GI50 [1] of 45 nM. For the same compound, the GI50 [2] was 68 nM, the GI50 (HT-29) was 38 nM and the GI50 (KM12) was 44 nM. For the same compound, the GI50 (SW-620) was 46 nM, the GI50 (SF-268) was 2140 nM and the GI50 (SF-295) was 42 nM. The GI50 (SNB-19) was 0.089 µM, the GI50 (SNB-75) was 43 nM and the GI50 (U-251) was 50 nM. It also gave a GI50 (LOX IMVI) of 74 nM, a GI50 (M14) of 52 nM and a GI50 (MDA-MB-435) of 27 nM. It also gave a GI50 (SK-MEL-5) of 36 nM, a GI50 [3] of 59 nM and a GI50 (IGROV-1) of 379 nM. It also gave a GI50 [4] of 34 nM, a GI50 [5] of 1350 nM and a GI50 [6] of 0.516 µM. The GI50 [7] was 148 nM, the GI50 [8] was 37 nM and the GI50 (SK-OV-3) was 56 nM. For the same compound, the GI50 (786-0) was 0.085 µM, the GI50 (A498) was 25 nM and the GI50 (CAKI-1) was 72 nM. It also gave a GI50 (RXF 393) of 33 nM, a GI50 (SN12C) of 715 nM and a GI50 (TK-10) of 20100 nM. The GI50 [9] was 1260 nM, the GI50 [10] was 54 nM and the GI50 (DU-145) was 153 nM. It also gave a GI50 (MCF7) of 36 nM, a GI50 (MDA-MB-231) of 299 nM and a GI50 [11] of 124 nM. It also gave a GI50 (BT-549) of 348 nM.
